Compound activity: PubChem, several laboratories
RGS4 act: potentiators or activators of RGS4 | AID 463111 | HEK293 M3R/inducible RGS4, carbachol calcium flux Fluo4; stronger effect = lower value | 0.92% of 310,000 active | B-score at 10 µM;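 active means B-score of the integrated calcium signal more than 4 SD below the library mean, with starting fluorescence not abnormally high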;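 further: negative B-score means reduced calcium response which marks RGS4 activation or potentiation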
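Detection: kinetic calcium fluorescence imaging with Fluo4-AM dye, 2 µM / Material: HEK293 cells with stable M3R and inducible RGS4 / Schedule: recording 10 s baseline at 1 Hz, 100 s post-agonist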
MrgX1 allo act: allosterically activates human MrgX1 receptor signaling. Q96LB2. 0.63% of 310,000 active. B-score at 10 µM. AID 588675. MrgX1-HEK293, Fluo-4 calcium flux, FDSS; stronger effect = higher value;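 active means plate-corrected calcium response at least 3 library SD above typical, normal starting fluorescence, not activating the receptor alone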;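 further: compound read alongside a low EC10 to EC30 dose of BAM8-22 agonist; peak minus trough fluorescence over baseline measured at the second addition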
Target sequence (Q96LB2 whole entry, looked up): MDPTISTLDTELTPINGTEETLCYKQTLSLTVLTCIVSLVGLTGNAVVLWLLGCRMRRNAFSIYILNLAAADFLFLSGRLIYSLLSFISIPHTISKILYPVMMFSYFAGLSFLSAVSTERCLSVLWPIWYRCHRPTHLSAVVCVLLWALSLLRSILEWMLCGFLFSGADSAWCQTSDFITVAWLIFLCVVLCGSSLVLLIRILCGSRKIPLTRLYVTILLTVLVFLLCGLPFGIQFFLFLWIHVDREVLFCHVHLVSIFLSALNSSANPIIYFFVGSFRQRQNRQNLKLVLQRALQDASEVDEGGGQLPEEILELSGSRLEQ
PHOSPHO1 inh: PHOSPHO1 (human) inhibition; AID 1565; inhibition, % at 13.3 µM; recombinant PHOSPHO1, absorbance phosphatase assay; 1.1% of 290,000 active; in the data active means inhibition above about 60%
MrgX1 agonist: human MrgX1 receptor agonism, primary screen; MrgX1-HEK293 cells, Fluo-4 calcium fluorescence, agonist mode; stronger effect = higher value; B-score at 10 µM; 0.44% of 310,000 active; AID 588627;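 active means calcium response B-score plate-corrected fluorescence ratio at least 3 library SD, with starting fluorescence B-score inside 5 SD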
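times = overnight plating, then 30 min 37 °C plus 30 min room-temperature dye loading | assay system = stable human MrgX1 HEK293 cell line | input = fifteen thousand cells per well | signal = kinetic calcium dye fluorescence, Fluo-4 NW | dosing = compound delivered in addition one of three | read-out = B-scored fluorescence response ratio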
MrgX1 antag: antagonists of human MrgX1 receptor; Q96LB2; MRGX1-HEK293 calcium flux, Fluo-4, BAM8-22 antagonism; stronger effect = lower value; B-score at 10 µM; 1.3% of 310,000 active; AID 588676;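 active means calcium-response B-score plate-corrected more than 3 library SD below zero, starting fluorescence within 5 deviations, no agonist response on first addition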;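 further: peak minus trough fluorescence over baseline after final BAM8-22 challenge near maximal dose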
RGS4 inh: inhibitors of human RGS4; HEK293 M3R/RGS4 inducible, Fluo-4 calcium flux; stronger effect = higher value; triggered by carbachol at its EC20; P49798; 0.45% of 310,000 active; AID 463165; B-score at 10 µM;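 active means B-score, a plate-corrected calcium signal, over three deviations above library mean, with baseline fluorescence within five deviations of library mean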;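 further: RGS4 expression induced by doxycycline in cells with stable M3 receptor; B-score is computed from the integrated fluorescence ratio over baseline after carbachol; higher B-score means a larger calcium signal and so more RGS4 inhibition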
MrgX1 ag confirm: confirmation of human MrgX1 receptor agonists. 78% of 600 active. MrgX1-HEK293, Fluo-4 calcium fluorescence, FDSS. shares compounds with MrgX1 agonist. AID 602412. activation, % at 10 µM;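 active means calcium signal rise, corrected for plate position, at least 3 library SD high, with starting brightness within 5 such deviations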; further: reference of the scale not given here
HEK293 Ca flux: activity in parental HEK293 cells lacking MrgX1. Fluo-4 calcium fluorescence, FDSS. fluorescence ratio F(max-min)/F0 at 10 µM. shares compounds with MrgX1 antag. 2% of 4,000 active;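 active means duplicate-averaged calcium fluorescence ratio at least three times the standard deviation of buffer wells, a nonspecific response in parental cells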
HEK293 Ca counter: counter-screen for MrgX1 allosteric activators: effect in parental HEK293 cells | shares compounds with MrgX1 antag | parental HEK293 calcium flux, Fluo-4 fluorescence ratio; stronger effect = higher value | fluorescence ratio F(max-min)/F0 at 10 µM | 0.4% of 4,000 active | AID 624114;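 active means calcium fluorescence ratio, averaged over duplicates, at least 3 SD of the buffer-well ratio, meaning a nonspecific response in receptor-free cells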;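 further: untransfected parental HEK293 lacking MrgX1 used as counterscreen for MrgX1 allosteric activators; fluorescence change taken during the second addition on a kinetic imager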
HEK293 Ca cntr2: activity in parental HEK293 cells lacking MrgX1 receptor; shares compounds with MrgX1 antag; Fluo-4 calcium fluorescence (FDSS); stronger effect = higher value; AID 624115; 8.7% of 4,000 active; fluorescence ratio F(max-min)/F0 at 10 µM;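 active means calcium fluorescence ratio at least three times the spread of buffer wells, meaning a non-specific response in parental cells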
* marks the source's active call; other numbers are inactive results; i = inactive; · = not tested or not shown. Compounds with a hit are over-represented: about 4.5% of the library has one in this group of screens.

SMILES | RGS4 act | MrgX1 allo act | PHOSPHO1 inh | MrgX1 agonist | MrgX1 antag | RGS4 inh | MrgX1 ag confirm | HEK293 Ca flux | HEK293 Ca counter | HEK293 Ca cntr2
COc1cccc(-c2nn(Cc3ccccc3)cc2CO)c1 | i | i | 2 | i | i | i | · | · | · | ·
COc1ccccc1S(=O)(=O)Cc1ccc(C(=O)N2CCCC2)o1 | i | i | -4 | i | i | i | · | · | · | ·
Cc1ccc2ccccc2[n+]1CCCS(=O)(=O)[O-] | i | i | 6 | i | i | i | · | · | · | ·
O=C(O)C1C(C(=O)Nc2ccc(Cl)cc2)C2C=CC1C21CC1 (stereo not drawn) | i | i | 49 | 32* | i | i | i | i | i | i
CSc1nnc(C)c(/C=C/Nc2ccc(F)cc2)n1 | i | i | 16 | 30* | i | i | 152%* | i | i | i
COc1ccc2c(c1)CCCN2C(N)=Nc1ccc(Cl)cc1 | i | i | 0 | 33* | i | i | i | i | i | i
O=c1[nH]c(=O)n(Cc2ccccc2)c2c1C(C(F)(F)F)(C(F)(F)F)N=C(c1ccco1)N2 | i | i | -15 | 41* | i | i | 223%* | i | i | 58*
Cc1ccc(SCc2[nH]nc3c2C(c2ccco2)C(C#N)=C(N)O3)cc1 (stereo not drawn) | i | i | 10 | 40* | i | i | 161%* | i | i | i
CCN1CCN(C(=S)c2ccc([N+](=O)[O-])cc2)CC1 | i | i | -7 | i | i | i | · | · | · | ·
CN(C)CCOc1ccc2c(c1)Sc1ccccc1CC2=O | i | i | 2 | 55* | i | i | i | i | i | i
CCCCOc1ccc(CSC(=N)N)cc1Cl | i | i | -41 | 35* | i | i | 164%* | i | i | i
C=CCOC(=O)C1=C(C)OC(N)=C(C#N)C1c1ccccc1F (stereo not drawn) | i | i | 9 | 27* | i | i | 173%* | i | i | i
O=C(O)c1ccc(-c2ccc(/C=c3/sc4nc5ccccc5n4c3=O)o2)cc1Cl | i | i | 31 | 81* | i | i | 465%* | 0.13* | i | 104*
CC(C)n1c(-c2ccc(N(C)C)cc2)nc2ccccc21 | · | i | 12 | 30* | i | · | 162%* | i | i | i
COc1ccc(OC)c(-c2csc(N(Cc3ccco3)C(=O)c3cccs3)n2)c1 | i | i | 1 | i | i | i | · | · | · | ·
CCCCCCn1c(COc2ccccc2F)nnc1SCC(=O)c1c(N)n(C)c(=O)n(C)c1=O | i | i | 10 | i | i | i | · | · | · | ·
CCOC(=O)C(CN1CCCC1)c1ccccc1 (stereo not drawn) | i | i | · | i | i | i | · | · | · | ·
O=C(Nc1ccc(-c2ccc(N3CCCCC3)nn2)cc1)c1ccco1 | i | i | · | i | i | i | · | · | · | ·
CC(C)OC(=O)CN1C(=O)S/C(=C/c2ccc(N3CCCCC3)o2)C1=O | i | i | 8 | 64* | i | i | i | 0.079* | i | i
C/C(=N\N1CCN(Cc2ccccc2Cl)CC1)c1ccc([N+](=O)[O-])cc1 | i | i | -12 | i | i | i | · | · | · | ·
CCOC(=O)c1cc(=O)c2c([N+](=O)[O-])ccc(OC)c2o1 | i | i | -1 | i | i | i | · | · | · | ·
